Assay results as given in ChEMBL document CHEMBL4513216, “Probing the Open Global Health Chemical Diversity Library for Multistage-Active Starting Points for Next-Generation Antimalarials” (ACS Infect Dis, 2020).

Experiment: Toxicity liver stage against HepG2, at 10uM
Format: cell-based
Parameters: test concentration 10 uM, cell line HepG2-A16-CD81EGFP
Settings: human, HepG2-A16-CD81EGFP cells; read-out: INHIBITION
Outline: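 Uninfected HepG2-A16-CD81EGFP cells, 3 × 10^3 per well, 1536-well, plated on prespotted compound at 10 μM final, parasite-free screening media added to match infected plates; puromycin 10 μM positive, DMSO 0.5% negative; run in parallel with 48 h PbLuc assay at 37 °C, 5% CO2; viability by CellTiter-Glo luminescence, normalized to controls.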

Compound	cytotoxicity at 10 µM
O=C(CS(=O)(=O)Cc1ccccc1)NCc1ccccc1F	-17.6%
c1ccc(N2CCN(Cc3cnc(C4CCCCO4)nc3)CC2)nc1 (stereo not given)	-3%
CS(=O)(=O)N1CCC2(CCCN(c3ncc(F)cn3)C2)C1 (stereo not given)	5.19%
CC1(C)CN(C(=O)Nc2cc(C(F)(F)F)c[nH]c2=O)CCO1	5.12%
CC(C)(C)OC(=O)NCC1CCCCN1Cc1ccccn1 (stereo not given)	-3.59%
CO[C@H]1CN(S(=O)(=O)c2cn(C)cn2)[C@@H]2CCCO[C@H]12	-132%
CC(C)NC(=O)C1CCN(C(C)C(=O)N2CCc3sccc3C2)CC1 (stereo not given)	5.52%
Cc1cc(-c2cc(N)c(=O)n(CC(=O)NCC3CCCCC3)n2)c(C)o1	-21.1%
COCC(=O)N1CCN2C(=O)OC[C@H]2C1	1.82%
COc1cc(NC(=O)NC(C2CC2)C2CC2)ccc1N1CCOC1=O	4.63%
CC(CN1CCOCC1)n1cncc1-c1ccc2c(c1)CCCN2C (stereo not given)	12.3%
CN(C)CCN1CC(C(=O)N2CCC(c3cc(=O)[nH]cn3)CC2)CC1=O (stereo not given)	-2.34%
Cn1cc(CC(=O)N2CCOC(c3nc(C(C)(C)C)n[nH]3)C2)cn1 (stereo not given)	2.4%
Clc1ccc2[nH]c3c(c2c1)CCCC3c1nn[nH]n1 (stereo not given)	-4.13%
CN(Cc1ccc2c(c1)OCO2)Cc1cscn1	-11.1%
Cc1nn(C)c(C)c1CCC(=O)OCC(=O)N1CCc2sccc2C1	0.927%
CCOCCNS(=O)(=O)c1cc(C)c2nc(O)cc(C)c2c1	-4.77%
CCN(Cc1cccc2c1OCO2)C(=O)NCCOC	1.45%
CC(C)Nc1ncnc2c1CCN(C(=O)CN(C)C)CC2	-70.9%
Cc1nc(C)n(CC2CCCN2Cc2nc3ccccc3s2)n1 (stereo not given)	-6.25%
Cc1nn(C)c(N2CCOCC2)c1CNCC1CCS(=O)(=O)C1 (stereo not given)	-2.09%
O=C(c1csc(-c2ncccn2)n1)N1CCN2CCCCC2C1 (stereo not given)	4.55%

Compound	cytotoxicity at 10 µM
CCc1noc(CS(=O)(=O)Cc2ccccc2Cl)n1	-6.75%
C[C@@H]1CN(S(=O)(=O)c2ccc(F)cc2F)C[C@]1(C)O	-3.36%
CCN(CC)S(=O)(=O)c1ccc(CCC(=O)NCc2cc(C)on2)cc1	-3.09%
CC(=O)N1CCCN(C(=O)NCCc2ccc(Cl)s2)CC1	-2.24%
CN(C(=O)C1CCOCC1)[C@@H]1CCC[C@@H](N2CCCC2)[C@@H]1O	-6.22%
N[C@@H]1CC[C@@H](Nc2nccc(CCC(F)(F)F)n2)C1	-3.73%
CCn1ncnc1C1CC(=O)NCc2nc3ccccn3c21 (stereo not given)	-12.2%
O=C1CO[C@@H]2CN(Cc3cccs3)C[C@H]2N1CC1CC1	-2.32%
Cc1nc(CN2CCc3ncnc(-c4ccncc4)c3CC2)cs1	-70%
Cc1cc(N2Cc3cnn(CCO)c3C2)nc(-c2ccccc2O)n1	-162%
CC1=C(C#N)C(=O)NC(=O)/C1=C\c1c(C)[nH]n(-c2ccc(C)cc2)c1=O	1.91%
CCn1cc(C(=O)N2CCCC(c3noc(C)n3)C2)cn1 (stereo not given)	2.17%
CN(C)CC1CN(Cc2ccc(F)cc2)Cc2nccn2C1 (stereo not given)	-71.1%
COc1ccccc1OCc1cc(C(=O)N2CCCCCC2CO)n[nH]1 (stereo not given)	-2.48%
CN1CC(C(=O)N2CCC(Oc3ccccc3Cl)CC2)CC1=O (stereo not given)	9.99%
CCOc1cc(CNCc2ncc[nH]2)c(Cl)cc1OC(C)C	5.45%
O=C(NC1CC1)N1CCC2(CC1)C(=O)NCCN2Cc1ccccc1	-0.685%
Cc1ccc(C(F)(F)F)cc1NC(=O)C1CCCN1 (stereo not given)	4.28%
COCCCNC(=O)CN(C)C(=O)c1cc(C)ccc1O	-6.81%
CCC1=N[C@@]2(CC[C@@H]3CN(CC4CC4)C[C@@H]32)C(=O)N1CC1CC1	5.39%
CS(=O)(=O)NCC1CCCN(C(=O)c2cc3ccccc3o2)C1 (stereo not given)	-1.82%
c1coc(CN2CCn3c(COCC4CC4)nnc3C2)c1	6.28%

Compound	cytotoxicity at 10 µM
CCn1nnc(NCc2ccccc2OCc2ccc(Cl)cc2)n1	-0.139%
CC(C)c1nn(C)c(N(C)C)c1CNCc1cscn1	-5.54%
CCN(CC)S(=O)(=O)N(C)Cc1ccc2c(c1)OCCO2	-7.85%
O=C(C1CC1)N1CC2(CCN(CC3CC3)CC2)c2cc(F)ccc21	0.64%
CC(=O)c1cn(CCC(=O)N[C@@H](CC(C)C)C(=O)O)c2ccccc12	2.1%
c1cc(CNCc2ccc(-n3cncn3)nc2)cc(OC2CCCC2)c1	2.3%
COc1ccc(-c2noc(Cn3cc4c(n3)CCC4)n2)c(OC)c1OC	4.7%
CS(=O)(=O)NC[C@]12COC[C@H]1CN(C(=O)C1CCCCC1)C2	3.34%
Cc1noc(CCCC(=O)N(CC2CCOC2)C2CC2)n1 (stereo not given)	13%
CN(C)Cc1nc(C(=O)N2CCCC(COc3ccc(F)cc3)C2)cs1 (stereo not given)	-6.09%
O=C(NCCc1ccc(Cl)cc1)c1coc(CN2CCOCC2)c1	0.383%
CCC1(CO)CCCN(Cc2nccn2Cc2ccccc2)C1 (stereo not given)	-7.35%
CNc1cc(C)nc(NC2CCCN(C3Cc4ccccc4C3)C2)n1 (stereo not given)	0.403%
Cc1cc(=O)c2ccccc2n1CC1CCN(C(C)C)C1 (stereo not given)	4.64%
COc1cccc(C2CCCN2Cc2nc3c(cnn3C)c(=O)[nH]2)c1 (stereo not given)	-4.35%
CNCCc1nc2cc(Cl)ccc2[nH]1	21.2%
CCN1CC(C(=O)N2CCC(Oc3ccccc3Cl)CC2)CC1=O (stereo not given)	-22.4%
CC(c1cccc(S(N)(=O)=O)c1)N(C)CCOc1ccccc1 (stereo not given)	-3.83%
O=c1c2cccnc2cnn1CC(O)c1ccc(Br)cc1 (stereo not given)	-2.59%
CCCOc1ccccc1CCCNc1ncnc2oc(C)nc12	22.4%
c1ccc(CN2CCc3ncnc(-c4ccncc4)c3CC2)nc1	-73.1%
COc1cc(C(=O)NC(C)c2cccs2)cc2c1OCCO2 (stereo not given)	-18.2%

Compound	cytotoxicity at 10 µM
CCc1noc(CNc2cc3c(cc2Cl)OCCO3)n1	-0.18%
COc1ccc2c(ccn2CCC(=O)Nc2nc[nH]n2)c1	-12.6%
Cc1ccc2c(n1)N(CCn1cccn1)CCN(C(=O)NC1CC1)C2	-4.58%
CNC(=O)N1CC[C@H]2N(C)CC[C@@]2(C(=O)N2CCOCC2)CC1	-2.72%
Cc1cccc(CN2CCC(c3nnc(-c4scnc4C)o3)CC2)c1	-3.8%
Cc1ccc(CN2CC[C@H](c3nnc(-c4ccco4)o3)C2)cc1	-2.25%
Cc1nc(CN(C)C(=O)C2CC(=O)N(c3cccc(O)c3)C2)cs1 (stereo not given)	-0.968%
O=C(c1ccc(Cn2cnnn2)cc1)N1CC[C@H](CO)[C@H](O)C1	0.529%
CCc1cnc2c(c1NCc1ccncc1)c(=O)n(C)c(=O)n2C	-12.1%
c1cncc(COC[C@H]2CC[C@H]3[C@H](CCN3Cc3cccs3)O2)c1	3.45%
CCNc1ncc(C(=O)N2CCOC(CCCc3ccccc3)C2)cn1 (stereo not given)	79.2%
CN1CC2(CCCN(C(=O)Cc3cccc(O)c3)C2)OC1=O (stereo not given)	4.61%
c1ccc(OC[C@]23COC[C@H]2CN(C2CCOCC2)C3)nc1	-2.6%
CCc1cc(N2CCN(c3ccc(Cl)cn3)CC2)n2nccc2n1	23.1%
O=C(c1cn(-c2ccccc2)nn1)N1CCCC(n2cccn2)C1 (stereo not given)	-7.85%
Cc1cc(C(=O)N2CCCC(n3cncn3)C2)c(C)n1CC1CC1 (stereo not given)	2.37%
Cc1csc(CNc2cnn(CC(F)(F)F)c2)n1	5.19%
Cc1cc(NC(=O)CNC(C)(C)c2nc(C)c(C)s2)no1	13.3%
Cc1cn2c(n1)CCC(NC(=O)c1[nH]ncc1Br)C2 (stereo not given)	-6.49%
Cc1nc(-c2cccnc2)ncc1C(=O)N1CCCC(N(C)C)CC1 (stereo not given)	9.81%
CC(C)N(CC(N)=O)C(=O)CCC(=O)c1ccc(F)cc1F	0.529%
Cc1ccccc1C(O)CNC(=O)Cc1ccc(F)cc1 (stereo not given)	5.8%

Compound	cytotoxicity at 10 µM
O=C(c1nnn(-c2ccc(C(F)(F)F)cc2)n1)N1CCC(O)CC1	-4.52%
CN(Cc1cccc(O)c1)C(=O)c1ccc(CCC(C)(C)O)cc1	3.58%
Cc1cccc(N2CCC(NC(C)c3cccs3)CC2)n1 (stereo not given)	-17.2%
Cc1cc(CN2CCC(CNS(=O)(=O)c3ccccc3Cl)CC2)c(C)o1	9.51%
COc1ccc(CN2CCN(CC3CC3)[C@@H]3CS(=O)(=O)C[C@@H]32)cc1O	-0.931%
CS(=O)(=O)N1CCC2(CC1)CC(Oc1ccccn1)CO2 (stereo not given)	-150%
O=C(NCc1ccncc1)N(Cc1ccccc1F)C1CC1	-3.32%
CN(C)c1ccc(CN2CCC(C(O)Cc3ccccc3)CC2)cn1 (stereo not given)	-1.29%
Cc1ccc2c(n1)N(C)CCN(CCN1CCCC1)C2	-8.84%
N#Cc1cccc(S(=O)(=O)N2CCCCC2CCN2CCCC2=O)c1 (stereo not given)	-16.9%
O=C1COC2(CCN(CC3CCOCC3)CC2)CN1Cc1ccccn1	-2.76%
Cc1nc(CN(C)Cc2nc(-c3sccc3C)oc2C)no1	-0.205%
CCN(CC)C(=O)c1ccc(Cl)c(NC(=O)c2csnn2)c1	7.3%
Cc1ccc(O)c(CNc2cccc(OCCF)c2)n1	-3.09%
O[C@H]1CN(Cc2c[nH]nc2-c2ccccc2)CC[C@@]12CCCO2	10.3%
COc1cncc(N2CCN(Cc3ccco3)CC2)n1	0.197%
CCOc1ccc(C(=O)N(C)C)cc1NC(=O)c1ccsc1	-0.12%
CCCSc1ccccc1NC(=O)N1CCN(C(=O)c2ccc[nH]2)CC1	3.99%
CCOCCN1CCN(CC(O)c2ccc(C)c(C)c2)CC1 (stereo not given)	-6.33%
COC(=O)c1cccn1C1CCN(Cc2cccc(C(N)=O)c2)CC1	-4.7%
CCS(=O)(=O)N1CCc2onc(COc3ccccn3)c2C1	-4.72%
CCn1nc(C)cc1C(=O)OCCNc1ncnc2ccccc12	61.8%
